Converted amounts (≈) assume the structure as drawn. The source made the active and inactive calls. The rule behind the calls is not given here.
Tests used:
Rhesus monkey [1] = experiment: Increase in amyloid beta40 in CSF of rhesus monkey at 5 mg/kg, po administered for 2 weeks; assay type: functional, organism-based; conditions: Macaca mulatta
Mus musculus [2] = experiment: Toxicity in Tg2576 transgenic mouse assessed as increase in plasma triglyceride level at 10 mg/kg, sc dosed for 3 weeks; assay type: organism-based; conditions: in vivo, 504 h
Procedure, shortened: (§1)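 12-month-old Tg2576 mice were dosed subcutaneously for three weeks. Brain was assayed for ABCA1 protein, soluble apoE and DEA-soluble Aβ, and plasma and liver were assayed for triglycerides. Groups were compared with vehicle by ANOVA.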

Mus musculus [3] = experiment: Toxicity in Tg2576 mouse assessed as increase in liver triglyceride level at 10 mg/kg, sc dosed for 3 weeks; assay type: organism-based; conditions: in vivo, 504 h; procedure, shortened: as §1
Rhesus monkey [4] = experiment: Increase in amyloid beta40 in CSF of rhesus monkey at 10 mg/kg, po administered for 2 weeks; assay type: functional, Macaca mulatta
Rhesus monkey [5] = experiment: Increase in amyloid beta42 in CSF of rhesus monkey at 5 mg/kg, po administered for 2 weeks; assay type: functional, organism-based; conditions: Macaca mulatta
Rhesus monkey [6] = experiment: Increase in amyloid beta42 in CSF of rhesus monkey at 10 mg/kg, po administered for 2 weeks; assay type: functional, Macaca mulatta
[7] = Solubility of the compound at pH 2; assay type: physicochemical; conditions: buffer
[8] = molecular target: T1, Oxysterols receptor LXR-alpha (Homo sapiens) (UniProt Q13133); experiment: (§2) Agonist activity at LXRalpha (unknown origin) expressed in human HepG2 cells co-expressing ABCA1 promoter measured after 48 hrs by cell-based transactivation assay
T1 sequence (whole entry): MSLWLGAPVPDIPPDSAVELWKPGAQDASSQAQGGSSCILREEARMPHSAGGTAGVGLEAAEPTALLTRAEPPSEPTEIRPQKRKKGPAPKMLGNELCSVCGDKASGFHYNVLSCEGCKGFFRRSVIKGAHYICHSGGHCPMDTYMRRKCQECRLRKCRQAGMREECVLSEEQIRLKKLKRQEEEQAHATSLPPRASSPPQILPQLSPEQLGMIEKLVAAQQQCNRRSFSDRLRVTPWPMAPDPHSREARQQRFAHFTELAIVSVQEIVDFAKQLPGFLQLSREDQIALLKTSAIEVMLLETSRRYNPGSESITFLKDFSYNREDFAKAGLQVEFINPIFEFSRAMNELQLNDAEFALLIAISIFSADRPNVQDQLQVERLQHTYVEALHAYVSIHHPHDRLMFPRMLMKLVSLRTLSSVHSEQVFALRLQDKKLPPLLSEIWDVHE

[9] = molecular target: T2, Oxysterols receptor LXR-alpha (Homo sapiens, UniProt Q13133); experiment: as §2
T2 sequence (Q13133 whole entry): T1 sequence (whole entry)

P-gp [10] = experiment: Efflux ratio in MDCK cells expressing human P-gp assessed as ratio of permeability across basolateral to apical side over apical to basolateral side; assay type: ADME, cell-based, Canis lupus familiaris; conditions: dog, MDCK-MDR1
[11] = molecular target: T3, Oxysterols receptor LXR-beta (Homo sapiens) (UniProt P55055); experiment: (§3) Agonist activity at LXRbeta (unknown origin) expressed in human H4 cells co-expressing ABCA1 promoter measured after 48 hrs by cell-based transactivation assay
T3 sequence (whole entry): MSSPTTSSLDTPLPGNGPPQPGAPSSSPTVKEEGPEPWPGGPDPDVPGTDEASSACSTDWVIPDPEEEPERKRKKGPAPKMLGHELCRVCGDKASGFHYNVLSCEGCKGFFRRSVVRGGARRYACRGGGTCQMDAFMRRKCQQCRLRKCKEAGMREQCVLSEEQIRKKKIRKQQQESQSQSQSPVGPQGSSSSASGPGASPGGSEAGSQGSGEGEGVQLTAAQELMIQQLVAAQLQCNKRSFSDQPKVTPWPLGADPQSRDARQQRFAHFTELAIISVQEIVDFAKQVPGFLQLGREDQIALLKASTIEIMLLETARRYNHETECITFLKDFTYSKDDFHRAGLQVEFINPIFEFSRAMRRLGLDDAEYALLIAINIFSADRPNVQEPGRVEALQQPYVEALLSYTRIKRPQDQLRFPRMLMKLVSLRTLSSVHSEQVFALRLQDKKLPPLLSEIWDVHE

[12] = molecular target: T4, Oxysterols receptor LXR-beta (Homo sapiens, UniProt P55055); experiment: as §3
T4 sequence (P55055 whole entry): T3 sequence (whole entry)

P-gp [13] = experiment: Efflux ratio in MDCK cells expressing rat P-gp assessed as ratio of permeability across basolateral to apical side over apical to basolateral side; assay type: ADME, cell-based, Canis lupus familiaris; conditions: dog, MDCK-MDR1

Structure (SMILES)	Activity (Rhesus monkey [1])	Activity (Mus musculus [2])	Activity (Mus musculus [3])	Activity (Rhesus monkey [4])	Activity (Rhesus monkey [5])	Activity (Rhesus monkey [6])	solubility [7]	Emax [8]	EC50 [9]	efflux ratio (P-gp [10])	Emax [11]	EC50 [12]	efflux ratio (P-gp [13])
O=S(=O)(c1ccccc1)N(CC(F)(F)F)c1ccc(C(O)(C(F)(F)F)C(F)(F)F)cc1 [T091317]	inactive	Toxic	Toxic	25%	inactive	25%	–	–	–	–	–	–	–
CN(C)C(=O)c1ccc(N2CCC(C3CCN(C(=O)[C@](O)(c4ccccc4)C(F)(F)F)CC3)CC2)cc1Cl	–	–	–	–	–	–	197 µM (≈ 109 µg/mL)	24%	500 nM	1.8	91%	550 nM	4.3

— ChEMBL document CHEMBL3808288, “Identification and in Vivo Evaluation of Liver X Receptor β-Selective Agonists for the Potential Treatment of Alzheimer's Disease” (J Med Chem, 2016)
